According to ChEMBL document CHEMBL3414548, “Luotonin-A based quinazolinones cause apoptosis and senescence via HDAC inhibition and activation of tumor suppressor proteins in HeLa cells” (Eur J Med Chem, 2015):
The source made the active and inactive calls. No cut-off for these calls is given here.

Experiments:
[1] = test system: HeLa; assay: Cell cycle arrest in human HeLa cells assessed as accumulation at G1 phase at 8 uM after 48 hrs by propidium iodide staining-based flow cytometric analysis (reference value: 68%); assay type: functional
[2] = test system: HeLa; assay: Cell cycle arrest in human HeLa cells assessed as accumulation at S phase at 4 uM after 48 hrs by propidium iodide staining-based flow cytometric analysis (reference value: 7%); assay type: functional
[3] = test system: K562; assay: Cytotoxicity against human K562 cells after 72 hrs by MTT assay; assay type: functional, cell-based; conditions: K562, 72 h
Method in brief: (§1)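 Cells were seeded at 1×10⁴ per well and preincubated 18 h at 37 °C, 5% CO₂. They were then exposed to 1–256 μM for 72 h with DMSO ≤0.25%. MTT was added for 2 h and formazan was solubilized in extraction buffer before reading OD at 570 nm. IC50 is mean ± SD of three independent experiments. HEK is the normal-cell line; cancer lines were grown in DMEM with 10% serum.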

[4] = test system: HeLa; assay: Cell cycle arrest in human HeLa cells assessed as accumulation at G2/M phase at 4 uM after 48 hrs by propidium iodide staining-based flow cytometric analysis (reference value: 19%)
[5] = test system: MCF7; assay: Cytotoxicity against human MCF7 cells after 72 hrs by MTT assay; assay type: functional, cell-based; conditions: MCF7, 72 h; method in brief: as §1
[6] = test system: HeLa; assay: Cell cycle arrest in human HeLa cells assessed as accumulation at G2/M phase at 4 uM after 48 hrs by propidium iodide staining-based flow cytometric analysis (reference value: 31%); assay type: functional
[7] = test system: HeLa; assay: Cell cycle arrest in human HeLa cells assessed as accumulation at S phase at 8 uM after 48 hrs by propidium iodide staining-based flow cytometric analysis (reference value: 10%); assay type: functional
[8] = Cytotoxicity against HEK cells after 72 hrs by MTT assay; assay type: cell-based; conditions: Homo sapiens, HEK293, 72 h; method in brief: as §1
[9] = test system: HeLa; assay: Cell cycle arrest in human HeLa cells assessed as accumulation at G0/G1 phase at 4 uM after 48 hrs by propidium iodide staining-based flow cytometric analysis (reference value: 62%); assay type: functional
[10] = test system: HeLa; assay: Cell cycle arrest in human HeLa cells assessed as accumulation at G0 phase at 8 uM after 48 hrs by propidium iodide staining-based flow cytometric analysis (reference value: 3%); assay type: functional
[11] = test system: HeLa; assay: Cytotoxicity against human HeLa cells after 72 hrs by MTT assay; assay type: functional, cell-based; method in brief: as §1
[12] = test system: HEK293; assay: Selectivity index, ratio of IC50 for HEK cells to IC50 for human K562 cells; assay type: functional
Method in brief: (§2)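 Selectivity index is IC50 in normal HEK cells divided by IC50 in the cancer cell line.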

[13] = test system: HEK293; assay: Selectivity index, ratio of IC50 for HEK cells to IC50 for human MCF7 cells; assay type: functional; method in brief: as §2
[14] = test system: HeLa; assay: Selectivity index, ratio of IC50 for HEK cells to IC50 for human HeLa cells; assay type: functional; method in brief: as §2
[15] = test system: HeLa; assay: Downregulation of HDAC-1 mRNA expression in human HeLa cells at 4 uM after 48 hrs by RT-PCR analysis; assay type: functional, cell-based
Method in brief: (§3)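 HeLa cells were treated at 4 μM for 48 h before RNA isolation. cDNA was amplified by RT-PCR with gene-specific primers, using GAPDH as loading control. Products were run on 1% agarose gel with ethidium bromide, and band intensity was quantified by densitometry.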

[16] = test system: HeLa; assay: Upregulation of p21 mRNA expression in human HeLa cells at 4 uM after 48 hrs by RT-PCR analysis; assay type: functional, cell-based; method in brief: as §3
[17] = test system: HeLa; assay: Induction of human p16 promoter activity transfected in human HeLa cells at 4 uM after 48 hrs by luciferase-based luminescence assay; assay type: cell-based
Method in brief: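 A 1.4 kb human p16 promoter in pGL3-basic luciferase vector was co-transfected into HeLa with a β-gal plasmid. Cells were then treated at 4 μM for 48 h. Lysate luciferase luminescence was normalized to β-galactosidase as internal control.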

[18] = test system: HeLa; assay: Downregulation of HDAC-2 mRNA expression in human HeLa cells at 4 uM after 48 hrs by RT-PCR analysis; assay type: functional, cell-based; method in brief: as §3
[19] = test system: HeLa; assay: Downregulation of EZH2 mRNA expression in human HeLa cells at 4 uM after 48 hrs by RT-PCR analysis; assay type: functional, cell-based; method in brief: as §3
[20] = test system: HeLa; assay: Downregulation of HDAC-5 mRNA expression in human HeLa cells at 4 uM after 48 hrs by RT-PCR analysis; assay type: functional, cell-based; method in brief: as §3
[21] = test system: HeLa; assay: Induction of senescence in human HeLa cells at 4 uM after 72 hrs by X-gal staining-based beta-galactosidase assay; assay type: functional, cell-based
Method in brief: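 HeLa cells in chamber slides were treated at 4 μM for 72 h. They were fixed in 3% paraformaldehyde and then in methanol at 4 °C. Staining used X-gal in sodium phosphate buffer with ferro/ferricyanide, 1 mM MgCl₂ and citric acid for 24 h. Senescent cells were scored by microscopy as enlarged, flattened and blue.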

[22] = test system: HeLa; assay: Change in HDAC-6 mRNA expression in human HeLa cells at 4 uM after 48 hrs by RT-PCR analysis; assay type: functional, cell-based; method in brief: as §3
[23] = test system: HeLa; assay: Upregulation of p53 mRNA expression in human HeLa cells at 4 uM after 48 hrs by RT-PCR analysis; assay type: functional, cell-based; method in brief: as §3
[24] = test system: HeLa; assay: Change in HDAC-7 mRNA expression in human HeLa cells at 4 uM after 48 hrs by RT-PCR analysis; assay type: functional, cell-based; method in brief: as §3

SMILES | IC50 [3] [µM] | IC50 [5] [µM] | IC50 [8] [µM] | IC50 [11] [µM] | Ratio IC50 [12] | Ratio IC50 [13] | Ratio IC50 [14] | also measured
Cc1nc2ccccc2c(=O)n1-c1ccccc1Cn1cc(S)nn1 | 26.2 | 15 | 189 | 11 | 7.2 | 12.61 | 17.22 | Activity [1]: 69%; Activity [2]: 7%; Activity [4]: 21%; Activity [6]: 22%; Activity [7]: 6%; Activity [9]: 71%; Activity [10]: 4%
COc1cc2nc(C)n(-c3ccccc3Cn3cc(CO)nn3)c(=O)c2cc1OC | 28 | 15.8 | 110 | 11.9 | 3.92 | 6.94 | 9.25 | –
COc1ccc2cc(-c3cn(Cc4ccccc4-n4c(C)nc5ccccc5c4=O)nn3)ccc2c1 | 19.5 | 8.72 | 178 | 8.68 | 9.11 | 20.41 | 20.5 | Activity [1]: 72%; Activity [2]: 5%; Activity [4]: 17%; Activity [6]: 22%; Activity [7]: 5%; Activity [9]: 73%; Activity [10]: 5%
COc1cc2nc(C)n(-c3ccccc3Cn3cc(-c4cccc(C)c4)nn3)c(=O)c2cc1OC | 31.5 | 18 | 56 | 14.4 | 1.77 | 3.1 | 3.88 | –
CCCCCCc1cn(Cc2ccccc2-n2c(C)nc3cc(OC)c(OC)cc3c2=O)nn1 | 24 | 17.7 | 53 | 14.6 | 2.2 | 2.98 | 3.62 | –
COc1cccc2c1C(=O)c1c(O)c3c(c(O)c1C2=O)C[C@@](O)(C(=O)CO)C[C@@H]3O[C@H]1C[C@H](N)[C@H](O)[C@H](C)O1 | – | – | – | – | – | – | – | Activity [15]: Active; Activity [16]: Active; Activity [17]: Active; Activity [18]: Active; Activity [19]: Active; Activity [20]: Active; Activity [21]: Active; Activity [22]: inactive; Activity [23]: Active; Activity [24]: inactive
COc1cc2nc(C)n(-c3ccccc3Cn3nnc4ncccc43)c(=O)c2cc1OC | 19.7 | 18.6 | 79 | 11.9 | 4.01 | 4.25 | 6.64 | –
COc1ccc(-c2cn(Cc3ccccc3-n3c(C)nc4cc(OC)c(OC)cc4c3=O)nn2)cc1 | 22.4 | 14 | 72 | 11.9 | 3.2 | 5.15 | 6.06 | –
COc1cc2nc(C)n(-c3ccccc3Cn3ccnn3)c(=O)c2cc1OC | 28.8 | 23.7 | 98 | 12.6 | 3.4 | 4.13 | 7.77 | –
COc1cc2nc(C)n(-c3ccccc3Cn3cc(CCO)nn3)c(=O)c2cc1OC | 26.6 | 14 | 124 | 16 | 4.66 | 8.85 | 7.75 | –
CCCCCC(O)c1cn(Cc2ccccc2-n2c(C)nc3cc(OC)c(OC)cc3c2=O)nn1 (centres undefined) | 22.9 | 17.9 | 48 | 16 | 2.09 | 2.68 | 3 | –
COc1ccc2cc(-c3cn(Cc4ccccc4-n4c(C)nc5cc(OC)c(OC)cc5c4=O)nn3)ccc2c1 | 28 | 18.2 | 68 | 14.6 | 2.42 | 3.74 | 4.65 | –
COc1ccc(-c2cn(Cc3ccccc3-n3c(C)nc4ccccc4c3=O)nn2)cc1 | 22.4 | 14.4 | 116 | 12.8 | 5.17 | 8.05 | 9.06 | –
COc1cc2nc(C)n(-c3ccccc3Cn3cc(S)nn3)c(=O)c2cc1OC | 30.4 | 9.77 | 214 | 10.5 | 7.03 | 21.9 | 20.38 | Activity [1]: 70%; Activity [2]: 6%; Activity [4]: 20%; Activity [6]: 23%; Activity [7]: 5%; Activity [9]: 71%; Activity [10]: 5%
COc1cc2nc(C)n(-c3ccccc3Cn3cc(-c4cc5ccccc5c5ccccc45)nn3)c(=O)c2cc1OC | 25.6 | 13.2 | 89 | 12.8 | 3.47 | 6.72 | 6.95 | –
Cc1nc2ccccc2c(=O)n1-c1ccccc1Cn1ccnn1 | 22.4 | 15.3 | 76 | 16.4 | 3.39 | 4.97 | 4.62 | –
COc1cc2nc(C)n(-c3ccccc3Cn3cc(-c4ccccc4)nn3)c(=O)c2cc1OC | 25.6 | 9.19 | 64 | 13.7 | 2.5 | 6.96 | 4.66 | –
CCCc1cn(Cc2ccccc2-n2c(C)nc3cc(OC)c(OC)cc3c2=O)nn1 | 22.4 | 14.4 | 74 | 13.2 | 3.3 | 5.13 | 5.58 | –
COc1cc2nc(C)n(-c3ccccc3Cn3cc(-c4ccc(C)cc4)nn3)c(=O)c2cc1OC | 28 | 14.4 | 204 | 9.92 | 7.28 | 14.16 | 20.56 | Activity [1]: 71%; Activity [2]: 6%; Activity [4]: 17%; Activity [6]: 22%; Activity [7]: 7%; Activity [9]: 72%; Activity [10]: 5%
COc1cc2nc(C)n(-c3ccccc3Cn3cc(-c4ccc(-c5ccccc5)cc4)nn3)c(=O)c2cc1OC | 22.4 | 10.5 | 71 | 14.2 | 3.16 | 6.78 | 5.01 | –
COc1cc2nc(C)n(-c3ccccc3Cn3cc(-c4ccccn4)nn3)c(=O)c2cc1OC | 20.8 | 18.6 | 252 | 10.6 | 12.11 | 13.54 | 23.84 | Activity [1]: 69%; Activity [2]: 7%; Activity [4]: 19%; Activity [6]: 22%; Activity [7]: 7%; Activity [9]: 72%; Activity [10]: 5%
COc1cc2nc(C)n(-c3ccccc3Cn3cc(-c4cccnc4)nn3)c(=O)c2cc1OC | 20 | 10.2 | 54 | 13.2 | 2.7 | 5.3 | 4.07 | –
COc1cccc(-c2cn(Cc3ccccc3-n3c(C)nc4cc(OC)c(OC)cc4c3=O)nn2)c1 | 22.4 | 15.1 | 51 | 11.9 | 2.27 | 3.37 | 4.29 | –
